Data set [1] can be described thus: Half life in swine brain at 10 uM after 30 to 60 mins by LC-MS/MS analysis. The class given is ADME, tissue-based, Sus scrofa. The note with it: pig. Summed up: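 Prodrugs at 10 µM spiked into swine brain homogenate (1% w/v) and incubated at 37 °C with orbital shaking. Triplicate aliquots were taken at 0, 30 and 60 min and quenched with ice-cold acetonitrile containing losartan IS. Prodrug was measured by LC-MS/MS as the analyte/IS peak-area ratio. t1/2 = 0.693/Kel, with Kel the slope of ln % remaining versus time.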

A short description of data set [2]: Unbound drug level in swine brain at 1.6 mg/kg, iv infusion via saphenous vein after 60 mins by LC-MS/MS analysis. In kind it is ADME, organism-based, Sus scrofa. As to conditions: pig, in vivo, 1 h. Summed up: (§1)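 Swine, n = 2/dose. Dosing was iv infusion over 1 h (1.6 mg/kg or molar equivalent), with brain and plasma taken 60 min post-infusion and totals measured by LC–MS/MS after dabsyl derivatisation. Free levels were calculated from the totals using ultrafiltration-derived bound fractions for brain and plasma (10 µM, 37 °C, 30 min).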

A short description of data set [3]: AUC (0 to t) in swine at 1.6 mg/kg, iv infusion via saphenous vein after 5 to 60 mins by LC-MS/MS analysis. In kind it is ADME, organism-based, Sus scrofa. The note with it: pig, in vivo. In a few lines: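 DON (1.6 mg/kg) or molar-equivalent prodrug in sterile saline with 5% ethanol and 5% Tween 80, given as 1 h iv infusion via saphenous catheter to swine (n = 1/dose). Plasma from jugular central venous catheter at predose, 5, 15, 30, 45, 60 min. DON extracted with methanol plus glutamate-d5 IS, dabsyl chloride derivatized, quantified by LC-MS/MS; AUC0–t from plasma profile.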

Data set [4] is described as follows: Total drug uptake in swine brain at 1.6 mg/kg, iv infusion via saphenous vein after 60 mins by LC-MS/MS analysis. The note with it: pig, in vivo, 1 h. The class given is ADME, organism-based, Sus scrofa. In a few lines:
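Anaesthetised swine, n = 2/dose. Infusion iv via saphenous vein over 1 h at 1.6 mg/kg or molar equivalent, in saline with 5% ethanol and 5% Tween 80. Animals were euthanised 60 min post-infusion and frontal cortex sampled. Extraction used methanol with glutamate-d5, then dabsyl chloride derivatisation (pH 9.0, 60 °C, 15 min) and LC–QTOF-MS.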

Data set [5] in a line: Total plasma concentration in swine at 1.6 mg/kg, iv infusion via saphenous vein after 60 mins by LC-MS/MS analysis. The class given is ADME, organism-based, Sus scrofa. The note with it: pig. Summed up:
(§2)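 Terminal swine study using the same 1 h iv dosing, 1.6 mg/kg DON or molar equivalent (n = 2/dose). Animals were euthanized with pentobarbital/phenytoin at 60 min postinfusion. Plasma and full-thickness frontal cortex were collected. DON was quantified by LC-MS/MS after methanol extraction with glutamate-d5 IS and dabsyl chloride derivatization. Values are mean ± SEM.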

For data set [6], the system named is Plasma. Kind of data set: Unbound plasma concentration in swine at 1.6 mg/kg, iv infusion via saphenous vein after 60 mins by LC-MS/MS analysis. The class given is ADME, organism-based, Sus scrofa. The note with it: pig, in vivo, 1 h. In a few lines:
as §1

Data set [7] in a line: Total drug uptake in swine cerebrospinal fluid at 1.6 mg/kg, iv infusion via saphenous vein after 60 mins by LC-MS/MS analysis. In kind it is ADME, organism-based, Sus scrofa. The note with it: pig, read-out: Drug uptake. Summed up:
(§3)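 Swine received DON 1.6 mg/kg or molar-equivalent prodrug by 1 h iv saphenous infusion in saline/5% ethanol/5% Tween 80 (n = 1/dose). Plasma was sampled via jugular catheter. CSF was taken from the cisterna magna at 60 min postdose. DON was methanol-extracted, dabsyl-derivatized and quantified by LC-MS/MS.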

The nature of data set [8]: Ratio of total drug level in swine brain to plasma at 1.6 mg/kg, iv infusion via saphenous vein after 60 mins by LC-MS/MS analysis. The class given is ADME, organism-based, Sus scrofa. As to conditions: pig, read-out: BPR. In a few lines:
as §2

Data set [9] in a line: Ratio of total drug level in swine cerebrospinal fluid to plasma at 1.6 mg/kg, iv infusion via saphenous vein after 60 mins by LC-MS/MS analysis. In kind it is ADME, organism-based, Sus scrofa, CSF/Plasma. As to conditions: pig. Summed up:
as §3

Data set [10] is described as follows: Ratio of total drug level in swine cerebrospinal fluid to unbound drug level in swine brain at 1.6 mg/kg, iv infusion via saphenous vein after 60 mins by LC-MS/MS analysis. The class given is ADME, organism-based, Sus scrofa. The note with it: pig, in vivo, 1 h. In a few lines:
(§4)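 Free DON was derived from total swine brain and plasma levels at 60 min after 1.6 mg/kg-equivalent iv infusion. Unbound fraction came from ultrafiltration: DON 10 µM spiked into swine plasma or brain homogenate, 30 min at 37 °C, centrifuged through a 30 kDa cut-off filter at 37 °C for 45 min. fu = Cu/Ct × 100 by LC-MS/MS.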

The nature of data set [11]: Ratio of unbound drug level in swine brain to plasma at 1.6 mg/kg, iv infusion via saphenous vein after 60 mins by LC-MS/MS analysis. The class given is ADME, organism-based, Sus scrofa. The note with it: pig. In a few lines:
as §4

The nature of data set [12]: Ratio of total drug level in swine cerebrospinal fluid to unbound plasma concentration in swine at 1.6 mg/kg, iv infusion via saphenous vein after 60 mins by LC-MS/MS analysis. The class given is ADME, organism-based, Sus scrofa. As to conditions: pig, in vivo, 1 h.
A short description of data set [13]: Fraction unbound in swine brain at 1.6 mg/kg, iv infusion via saphenous vein after 60 min post-infusion by LC-MS/MS analysis. In kind it is ADME, organism-based, Sus scrofa. As to conditions: pig, in vivo, 1 h.
Data set [14] relates to Mus musculus. The experiment in a line: Toxicity in EcoHIV-infected C57BL/6J mouse assessed as change in visual impairment at 1 mg/kg, […] starting 1 day prior to EcoHIV infection and continuing every other day till day 30 measured after 30 days post infection. In kind it is organism-based. The note with it: in vivo, 720 h.
Data set [15] relates to Mus musculus. The experiment in a line: Toxicity in EcoHIV-infected C57BL/6J mouse assessed as change in motor function at 1 mg/kg, […] starting 1 day prior to EcoHIV infection and continuing every other day till day 30 measured after 30 days post infection. As to conditions: in vivo, 720 h. The class given is organism-based.
In data set [16] the test system is Mus musculus. The experiment in a line: Toxicity in EcoHIV-infected C57BL/6J mouse assessed as change in body weight at 1 mg/kg, […] starting 1 day prior to EcoHIV infection and continuing every other day till day 30 measured after 30 days post infection. The class given is organism-based. The note with it: in vivo, 720 h.
Data set [17] deals with Mus musculus. The experiment in a line: Toxicity in EcoHIV-infected C57BL/6J mouse assessed as diarrhea at 1 mg/kg, […] starting 1 day prior to EcoHIV infection and continuing every other day till day 30 measured after 30 days post infection. The class given is organism-based. The note with it: in vivo, 720 h.
The nature of data set [18]: Protein binding in swine brain at 10 uM after 30 mins by ultrafiltration method. In kind it is ADME, tissue-based, Sus scrofa. As to conditions: pig, 0.5 h. Summed up:
(§5)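 Drug was spiked at 10 µM into swine plasma or swine brain homogenate and held 30 min at 37 °C. Samples were ultrafiltered (30 kDa cutoff) by centrifugation for 45 min at 37 °C, 1800g. Filtrate and unfiltered matrix were extracted and quantified by LC–MS/MS. Fraction unbound = Cu/Ct × 100.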

For data set [19], the system named is Plasma. The experiment in a line: Protein binding in swine plasma at 10 uM after 30 mins by ultrafiltration method. The class given is ADME, cell-free, Sus scrofa. As to conditions: pig, 0.5 h. In a few lines:
as §5

Data set [20] has as its system Mus musculus. The experiment in a line: Decrease in cognitive decline in C57BL/6J mouse EcoHIV associated neurocognitive disorder model assessed as decrease in latency to escape to hidden platform at 1 mg/kg, […] starting 1 day prior to EcoHIV infection and continuing every other day till day 30 measured after 30 days post infection by radial arm water maze test. The class given is functional, organism-based.

Data set [21] relates to Mus musculus. Kind of data set: Decrease in cognitive decline in C57BL/6J mouse EcoHIV associated neurocognitive disorder model assessed as decrease in number of errors across learning trial 1 to 4 and retention trial at 1 mg/kg, […] starting 1 day prior to EcoHIV infection and continuing every other day till day 30 measured after 30 days post infection by radial arm water maze test. In kind it is functional, organism-based. In a few lines: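 Male C57BL/6J mice, 5 weeks old, n = 8/group. Dosing was 1 mg/kg ip every other day, starting 1 day before ip EcoHIV (2 × 10^6 pg p24) or PBS sham, and continued through testing. From day 30 p.i., radial arm water maze: daily four 60 s learning trials, then a 60 s retention test after 30 min rest. Hidden platform arm rotated daily. Values are last-3-day averages.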

In data set [22] the test system is Mus musculus. The experiment in a line: Effect on latency to escape to visible platform in C57BL/6J mouse EcoHIV associated neurocognitive disorder model at 1 mg/kg, […] starting 1 day prior to EcoHIV infection and continuing every other day till day 30 measured after 30 days post infection by radial arm water maze test. The class given is organism-based. As to conditions: in vivo, 720 h. In a few lines: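 Same mice, dosing and EcoHIV or sham inoculation as the maze study. After the hidden-platform radial arm water maze testing, latency to reach a visible platform in the same context was timed. This serves as a control for vision, motivation and swimming ability.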

The test system of data set [23] is Human immunodeficiency virus. The experiment in a line: Increase in EcoHIV viral DNA load in infected C57BL/6J mouse spleen at 1 mg/kg, […] starting 1 day prior to EcoHIV infection and continuing every other day till day 30 measured after 30 days post infection by qPCR method. The class given is organism-based. As to conditions: in vivo, 720 h.
The test system of data set [24] is Human immunodeficiency virus. Kind of data set: Effect on EcoHIV viral DNA load in infected C57BL/6J mouse brain at 1 mg/kg, […] starting 1 day prior to EcoHIV infection and continuing every other day till day 30 measured after 30 days post infection by qPCR method. The class given is organism-based. As to conditions: in vivo, 720 h. On the technique in general: Quantitative PCR measures a nucleic acid by following its amplification.

Active and inactive are the calls of the source.

The term half-life denotes the time in which the quantity being followed falls by half. A lower half-life goes with rapid decline. In data set [1], `CC(C)OC(=O)[C@H](CCC(=O)C=[N+]=[N-])NC(=O)OC(C)(C)OC(=O)C(C)(C)C` had a half-life at 10 µM of 291 min.
What is called AUC(0-t) is the area under the concentration-time curve up to a stated or last time point. Low readings indicate less exposure, high ones more exposure. For the molecule `CC(C)OC(=O)[C@H](CCC(=O)C=[N+]=[N-])NC(=O)OC(OC(=O)C(C)(C)C)c1ccccc1` (some centres not stated), the “Drug uptake(free)” value in data set [2] came to 0.531 nmol/g; in [13] it was 0.53 nmol/g. Also, the half-life at 10 µM in data set [1] is 31 min. Further, the AUC(0-t) in data set [3] was 5.7 µM·h. In data set [4], the Drug uptake is on record as 5.9 nmol/g. Further, the results for the concentration at 1 h in [5] and in data set [7] were 4.88 µM and 1.1 µM, respectively. Further, in the data set on Plasma [6], the “Cp(f)” value was found to be 3.86 µM. The Kp at 1 h in data set [8] came to 1.38; in data set [9] it was 0.069. Also, the Ratio in data set [10] turned out to be 2.07; in [12], 0.087. For the same molecule, in data set [11], the Kp uu at 1 h worked out at 0.157.
`CC(C)OC(=O)[C@H](CCC(=O)C=[N+]=[N-])NC(=O)O[C@H](C)OC(=O)C(C)(C)C` came in with a half-life at 10 µM in data set [1] of 75 min. The molecule further yielded an AUC(0-t) in [3] of 8 µM·h.
As to `CC(C)OC(=O)[C@H](CCC(=O)C=[N+]=[N-])NC(=O)OC(OC(=O)C(C)(C)C)C(C)C` (mixture of isomers), the half-life at 10 µM in [1] is 35 min.
Consider `[N-]=[N+]=CC(=O)CC[C@H](N)C(=O)O` [6-DIAZO-5-OXO-L-NORLEUCINE], for which the entries for the “Drug uptake(free)” value in data set [2] and in data set [13] were 0.464 nmol/g and 0.46 to 0.531 nmol/g, respectively. The Activity entry is recorded as “Non-Toxic” in the data set on Mus musculus [14]; “Non-Toxic” in the data set with Mus musculus [15]; “Non-Toxic” in the data set on Mus musculus [16]; “Non-Toxic” in the data set with Mus musculus [17]; “Non-Toxic” with Mus musculus [22]; “Toxic” in [23]. For the same molecule, the Activity entry in data set [24] is listed as “Non-Toxic”. This molecule returned an AUC(0-t) in [3] of 29.9 µM·h. The Drug uptake in data set [4] is given as 5.15 nmol/g. For the same molecule, the results for the concentration at 1 h in [5] and in [7] were 41.2 µM and 0.252 µM, respectively. The “Cp(f)” value in the data set with Plasma [6] was 32.5 µM. In addition, in [9], the Kp at 1 h came to 0.005. Further, in data set [11], the Kp uu at 1 h is 0.017. In data set [18], this molecule returned a PB of 91%. In the data set with Plasma [19], this molecule showed a PPB of 21%. For the same molecule, the outcome in the data set with Mus musculus [20] and in the data set with Mus musculus [21] was Active.

Values taken from ChEMBL document CHEMBL4038336 (J Med Chem, 2017).
